# An excerpt weighted towards active compounds, which were near 1.8% of everything screened.
# LMPTP inh – LMPTP (human) inhibition; P24666; recombinant LMPTP-A, OMFP fluorogenic substrate, fluorescence intensity; inhibition, % at 20 µM; 360,000 tested, 0.22% active; AID 651560;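 active = compounds that cut the enzyme signal by at least half of the control window in the single-dose screen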;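 note: plate controls were DMSO wells with enzyme plus substrate for no effect and substrate without enzyme for full effect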
# Target sequence (P24666 whole entry, looked up): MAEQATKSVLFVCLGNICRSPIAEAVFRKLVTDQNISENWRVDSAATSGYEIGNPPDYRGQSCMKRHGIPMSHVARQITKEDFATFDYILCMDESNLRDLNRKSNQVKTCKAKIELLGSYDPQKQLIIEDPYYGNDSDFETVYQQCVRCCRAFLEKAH
#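 test system = LMPTP-A | amount = 0.625 nM LMPTP-A final | reagent = fluorogenic phosphatase substrate OMFP at 400 µM final | incubation = 50 min at room temperature | benchmarks = no-enzyme low control, uninhibited high control | medium = Bis-Tris pH 6.0, DTT, detergent | signal = fluorescence intensity of OMFP turnover product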
# HKDC1 inhibitor – inhibitors of human hexokinase HKDC1; 340,000 tested, 0.16% active; inhibition, % at 20 µM; recombinant HKDC1, G6PDH/diaphorase resazurin coupled fluorescence; AID 493160;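 active = inhibition above about 35% when tested at 20 µM, limit read from the data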;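 note: plate controls were DMSO wells with enzyme for no effect and DMSO wells lacking enzyme for full effect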
#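 Assay system: recombinant HKDC1 hexokinase; detection: coupled resazurin fluorescence, excitation 525 nm, emission 613 nm; benchmarks: DMSO-plus-enzyme-mix negative control, buffer-substituted positive control; compound dosing: single 20 µM dose; schedule: 90 min at room temperature in dark; also added: glucose plus 1 mM ATP as hexokinase substrates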
# SUMO1 PPI mod – modulators of human SUMO1-mediated protein-protein interactions | inhibition, % at 20 µM | 360,000 tested, 0.33% active | P63165 | SUMO1 binding to a labelled peptide, TR-FRET, 1 h; in the data active = inhibition above about 37%
# Target sequence (P63165 whole entry, looked up): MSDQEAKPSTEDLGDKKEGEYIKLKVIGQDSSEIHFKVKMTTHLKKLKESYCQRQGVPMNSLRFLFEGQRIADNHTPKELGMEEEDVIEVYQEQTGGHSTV
# STEP block – STEP (human) phosphatase inhibition. inhibition, % at 20 µM. 360,000 tested, 0.25% active. P54829. recombinant STEP, OMFP fluorogenic substrate, fluorescence;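 active = inhibition at 20 µM, scaled per plate between control wells, above about 37%, limit read from the data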;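 note: 0% = DMSO with enzyme and substrate and 100% = substrate only without enzyme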
#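 material = STEP tyrosine phosphatase | reagent = fluorogenic phosphatase substrate OMFP at 25 µM final | doses = single compound dose of 20 µM, 1% DMSO final | schedule = 20 min reaction, room temperature, in the dark | measured by = fluorescence, 480/540 nm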
# Scp1 inh – inhibitors of human Scp-1 phosphatase | Q9GZU7 | Recombinant Scp1, phosphopeptide, malachite green phosphate absorbance | inhibition, % at 20 µM | 340,000 tested, 0.88% active | AID 493091;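 active = inhibition above about 50% at 20 µM, limit read from the data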;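 note: plate controls were DMSO wells with enzyme for no effect and wells lacking enzyme for full effect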
# Target sequence (Q9GZU7 76-261 limits assumed): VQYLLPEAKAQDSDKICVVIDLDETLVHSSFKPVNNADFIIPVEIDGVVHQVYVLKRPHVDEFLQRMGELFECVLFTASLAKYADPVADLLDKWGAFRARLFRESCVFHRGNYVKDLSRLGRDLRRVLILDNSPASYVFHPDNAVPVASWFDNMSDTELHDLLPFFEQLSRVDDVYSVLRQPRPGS
#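 Test system – truncated SCP-1 phosphatase (76-261aa) · Reagent – Phosphorylated 17-residue peptide substrate · Incubation – 45 min room-temperature reaction, 5 min colour, 30 min stabiliser · Detection – colorimetric phosphate reagent with accelerator and stabiliser, absorbance at 630 nm · Measure – % inhibition at 20 µM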
# DNMT1 block – blocks human DNA methyltransferase DNMT1 | P26358 | DNMT1 molecular beacon, Hinp1I cleavage, fluorescence | inhibition (reported as % activation of signal), % at 10 µM | 360,000 tested, 0.83% active | AID 588458; in the data active = inhibition above about 50%
# Scp1 confirm – confirmation of human Scp-1 phosphatase inhibitors | shares compounds with Scp1 inh | recombinant SCP-1 catalytic domain, phosphate release, malachite green absorbance | inhibition, % at 20 µM | 2,500 tested, 61% active;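 note: plate controls were DMSO with enzyme for no effect and buffer wells lacking enzyme for full effect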
# Scp-1 MG ctr – counter-screen for Scp-1 inhibitors: colorimetric interference; apparent inhibition (interference), % at 20 µM; 2,500 tested, under 10 active; shares compounds with Scp1 inh; Colorimetric interference counterscreen, malachite green absorbance 630 nm;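 note: compounds added after enzyme reaction finished so only phosphate colour detection is probed; plate controls were DMSO wells with completed Scp-1 reaction for no effect and substrate wells lacking enzyme for full effect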
# Scp1 DSF – validation of human Scp-1 inhibitors by thermal shift binding. shares compounds with Scp1 inh. Recombinant SCP1, Sypro Orange thermal shift Tm. thermal shift relative to vanadate control, % at 40 µM. 1,500 tested, 25% active. AID 540329;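 active = substances whose mean melting-temperature shift, as a percentage of the reference inhibitor's shift, reaches about 5.3%, limit read from the data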;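 note: 0% = Tm of DMSO wells and 100% = Tm with sodium orthovanadate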
# * = called active by the depositor; . = no result given.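 Rule for the calls, unless noted: active = inhibition of at least 30% at 20 µM; inactive = the rest.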
SMILES,LMPTP inh,HKDC1 inhibitor,SUMO1 PPI mod,STEP block,Scp1 inh,DNMT1 block,Scp1 confirm,Scp-1 MG ctr,others
COc1ccccc1N(CC(=O)Nc1ccc2c(c1)OCO2)S(=O)(=O)c1ccccc1,-1,-1,2,-2,99*,1,19,-9,
COc1ccc2cc(C(=O)NCc3ccco3)c(=Nc3ccc(C(=O)O)cc3)oc2c1,0,14,-17,5,63*,1,34*,-20,Scp1 DSF=-3
Cc1cccc(NC(=O)CN2C(=O)S/C(=C\c3ccc(-c4cccc(C(=O)O)c4C)o3)C2=O)c1,.,3,.,.,78*,.,81*,-8,Scp1 DSF=8.1*
COc1ccccc1C(=O)NCC(=O)OC(C)C(=O)N1CCOCC1 (centres undefined),0,-2,1,-1,60*,-2,5,-1,
O=C(O)Cc1sc(N/N=C\c2ccccc2)nc1-c1ccccc1,2,-1,5,-1,54*,90*,75*,-8,Scp1 DSF=18*
C=CC#CC1(O)CC(C)[N+](C)(C)CC1C (centres undefined),-3,-7,2,-1,104*,5,78*,-15,Scp1 DSF=-26
Cc1ccc(C)c(OCCn2ccnc2)c1,0,7,6,-3,59*,2,39*,-11,Scp1 DSF=-14
O=C(Nc1ccc(F)c(F)c1)C1CCN(S(=O)(=O)c2cccs2)CC1,5,-2,2,-1,-7,-2,.,.,
Cc1cc(C)c2nc(-c3ccccn3)cc(C(=O)Nc3ccc(S(=O)(=O)Nc4cc(C)on4)cc3)c2c1,3,2,6,4,7,34,.,.,
CN1CCn2cnc(C(=O)N[C@@H](Cc3ccccc3)C(=O)OC(C)(C)C)c2C1=O,-1,.,-3,1,.,5,.,.,
Nc1ncnc2c1ncn2[C@@H]1O[C@H](C(=O)N[C@H](CO)Cc2ccc(O)cc2)[C@@H](O)[C@H]1O,-2,.,3,0,.,7,.,.,
Cc1ccc(O)c(C(=O)c2cnn(C(=O)COc3ccc(Cl)cc3)c2)c1,25,-4,1,32,82*,22,73*,-13,Scp1 DSF=-15
COC(=O)c1cc(S(=O)(=O)N2CCCCC2)c[nH]1,-1,1,-1,3,-9,2,.,.,
C[N+]1(C)CCC(=C2c3ccccc3CC(=O)c3sccc32)CC1,0,2,12,5,97*,2,3,-3,
Cc1ccc(C(=O)N/C(=C\c2ccco2)C(=O)NCCN2CCOCC2)cc1,-2,-7,-4,-1,75*,0,-18,-16,
COCCn1nnnc1C(C(C)C)N1CCSCC1 (centres undefined),-2,-2,-2,-1,67*,1,-5,-12,
CC(=O)Nc1ccc2ccccc2c1,-1,4,1,-1,-5,10,.,.,
Cc1c(NC(=O)CC2NC(=O)NC2=O)c(=O)n(-c2ccccc2)n1C (centres undefined),.,.,.,.,.,.,-8,-8,
CC[n+]1ccc(C[n+]2ccccc2)c2ccccc21,-1,-7,-16,-2,97*,-8,86*,-10,Scp1 DSF=-4
CC1C(C#N)=C(N)OC2=C1C(=O)CC(c1ccccc1)C2 (centres undefined),-1,-5,-3,2,55*,-1,-14,-9,
CCOc1ccccc1NC(=O)C1=C(C)NC(=S)NC1c1cccs1 (centres undefined),-2,-10,0,0,64*,3,-10,-11,
CCc1nc2ccc(C(=O)N(C)Cc3ccco3)cn2c1N(CC)Cc1cccc(Br)c1,-1,.,-2,4,.,5,.,.,
CC[N+]1=CN(c2ccccc2)C(C)=CC1(C)C,-3,-10,2,-3,78*,-4,86*,-12,Scp1 DSF=-24
O=C1NC(=S)SC1=Cc1cc(Br)ccc1O,0,23,16,-1,67*,7,2,-24,
C/C(N)=C(/C#N)C(=O)COc1ccc(Cl)cc1Cl,3,-10,61*,-3,-7,-3,.,.,
SMILES,LMPTP inh,HKDC1 inhibitor,SUMO1 PPI mod,STEP block,Scp1 inh,DNMT1 block,Scp1 confirm,Scp-1 MG ctr,others
COC(=O)c1ccc(/C=N/Nc2nc(-c3ccccc3)cs2)cc1,2,-7,-2,2,-8,-2,.,.,
COc1ccc2[nH]c(C)c(CN3CCCCC3)c(=O)c2c1,1,9,3,7,7,2,.,.,
COc1ccccc1CNC(=O)C(=O)NCC1CCCN1S(=O)(=O)c1cc(C)ccc1C (centres undefined),1,.,-2,-3,.,4,.,.,
CN1CCN(S(=O)(=O)c2cccc(C(=O)N(C)CC(=O)Nc3ccc(F)c(F)c3F)c2)CC1,0,-6,4,3,95*,2,17,-9,
CC(C)Oc1ccccc1OC1(C)CCN(Cc2ccc(OC(F)(F)F)cc2)C1 (centres undefined),-1,.,-2,4,.,1,.,.,
COc1ccccc1-c1cccc(-c2nc(C(=O)N3CCCCC3)cc3c2[C@@H](CCO)N(S(=O)C(C)(C)C)C3)c1 (some centres undefined),-1,.,8,2,.,3,.,.,
CCCCCc1c(-c2ccc(Br)cc2)ncn1CCc1ccccc1OC,10,.,1,.,.,.,.,.,
N#C/C(=C\c1cccs1)c1nc2ccccc2[nH]1,1,-1,-10,1,-3,-2,.,.,
O=c1oc(-c2cccs2)nc2sc3c(c12)CCC3,-1,-4,-3,0,-9,18,.,.,
COc1ccccc1N1CCN(C(=O)C(C)CS(=O)(=O)c2ccc3c(c2)NC(=O)CS3)CC1 (centres undefined),0,-3,29,7,59*,43,63*,-2,Scp1 DSF=-1
CCC(C)C1Nc2ccc(C(=O)NCc3ccc4c(c3)OCO4)cc2NC1=O (centres undefined),0,-2,-9,0,-6,0,-4,-5,
O=C(CSc1n[nH]c(-c2ccncc2)n1)Nc1ccc(Cl)c(Cl)c1,-2,14,11,-6,52*,-2,-15,-14,
O=C(O)/C=C/c1cnc2ccccc2c1,0,-1,-4,0,55*,2,10,-13,

# Screening data: PubChem, Sanford-Burnham Center for Chemical Genomics
